Assay results from ChEMBL document CHEMBL4732265, “Identification of Piperidine-3-carboxamide Derivatives Inducing Senescence-like Phenotype with Antimelanoma Activities” (ACS Med Chem Lett, 2021).
Each block holds one compound with its values, some of them ahead of it. The source made the active and inactive calls. No cut-off for these calls is given here.

What was measured:
A-375 [1] = assay: Induction of senescence in human A-375 cells treated for 3 days by Hoechst staining based imaging analysis; assay type: functional, cell-based; details: A-375, 72 h
How it was run: (§1)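 A375 melanoma cells were treated for 3 days with a 3-fold dilution series in 0.5% DMSO and stained with Hoechst 33342, LysoTracker Red DND-99 and CellMask. Image analysis scored cell and nucleus size, granule size and spacing, and cytoplasmic texture to give the percentage of senescent cells per well. EC50 is the concentration inducing senescence in half the population, taken from dose–response curves. Run in duplicate; Z′ about 0.8.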

A-375 [2] = assay: Antiproliferative activity in human A-375 cells assessed as reduction of cell number; assay type: functional, cell-based
How it was run: (§2)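 A375 human melanoma cells exposed to compound for 3 days in 3-fold serial dilution in 0.5% DMSO. Cells were stained with Hoechst 33342, LysoTracker Red DND-99 and CellMask, then imaged and segmented by a customized algorithm. Cell number per well was counted, and IC50 is the concentration reducing cell number by 50%, taken from dose–response curves. Run in duplicate.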

[3] = Metabolic stability at phase 1 in mouse liver microsomes; assay type: ADME, Microsome
[4] = Metabolic stability at phase 1 in human liver microsomes; assay type: ADME, Microsome
A-375 [5] = assay: Induction of senescence-like phenotype in human A-375 cells assessed as phenotypic changes after 3 days; assay type: functional, cell-based; details: time 3.0 day; how it was run: as §1
A-375 [6] = assay: Anti melanoma activity in human A-375 cells assessed by decreased cell number measured after 3 days; assay type: functional, cell-based; details: time 3.0 day; how it was run: as §2
A-375 [7] = assay: Induction of cell senescence in human A-375 cells assessed by increased SA-beta-Gal activity at 37 nM measured after 3 days by Hoechst staining based imaging analysis; assay type: functional; details: time 3.0 day
How it was run: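 A375 cells were treated with or without 37 nM agent in 0.5% DMSO for 3 days. Senescence was read in two ways: by Hoechst 33342/LysoTracker Red/CellMask phenomic imaging, and by SA-β-gal staining.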

A-375 [8] = assay: Anti melanoma activity in human A-375 cells assessed as inhibition of cell growth after 3 days; assay type: functional, cell-based; details: time 3.0 day; how it was run: as §2
A-375 [9] = assay: Induction of senescence-like phenotype in human A-375 cells assessed as nucleus size with increasing cytoplasmic granularity after 3 days by staining based imaging assay; assay type: functional, cell-based; details: time 3.0 day; how it was run: as §1
A-375 [10] = assay: Induction of senescence-like phenotype in human A-375 cells assessed as enlarged cell size after 3 days by staining based imaging assay; assay type: functional; details: time 3.0 day; how it was run: as §1

- EC50 (A-375 [1]): > 20 µM
- IC50 (A-375 [2]): > 20 µM
SMILES: O=C(NC1CCCN(Cc2ccc(F)c(F)c2)C1)c1ccc(-c2cscn2)cc1 (centres undefined)

- EC50 (A-375 [1]): 5 µM
- IC50 (A-375 [2]): 2.45 µM
SMILES: O=C(Nc1ccc(-c2cscn2)cc1)C1CCCN(Cc2cccc(F)c2)C1 (centres undefined)

- EC50 (A-375 [1]): 1.26 µM
- IC50 (A-375 [2]): 0.4 µM
SMILES: O=C(Nc1ccc(-c2cscn2)cc1)C1CCCN(Cc2cc(F)c(F)c(F)c2)C1 (centres undefined)

- EC50 (A-375 [1]): > 20 µM
- IC50 (A-375 [2]): > 20 µM
SMILES: O=C(Nc1ccc(-c2cscn2)cc1)C1CCCN(C(=O)c2ccc(F)c(F)c2)C1 (centres undefined)

- EC50 (A-375 [1]): 2.61 µM
- IC50 (A-375 [2]): 1.42 µM
SMILES: O=C(Nc1ccc(-c2cc[nH]c2)cc1)C1CCCN(Cc2ccc(F)c(F)c2)C1 (centres undefined)

- EC50 (A-375 [1]): 4 µM
- IC50 (A-375 [2]): 0.58 µM
SMILES: COc1cc(-c2cscn2)ccc1NC(=O)C1CCCN(Cc2ccc(F)c(F)c2)C1 (centres undefined)

- EC50 (A-375 [1]): 2.2 µM
- IC50 (A-375 [2]): 1.04 µM
SMILES: O=C(Nc1ccc(-c2ccco2)cc1)C1CCCN(Cc2ccc(F)c(F)c2)C1 (centres undefined)

- EC50 (A-375 [1]): 0.6 µM
- IC50 (A-375 [2]): 0.63 µM
SMILES: O=C(Nc1ccc(-c2cscn2)cc1)C1CCCN(Cc2ccc3c(c2)OCO3)C1 (centres undefined)

- EC50 (A-375 [1]): 10 µM
- IC50 (A-375 [2]): 1.48 µM
SMILES: O=C(Nc1ccc(-c2cscn2)cc1)C1CCCN(Cc2cccc(F)c2F)C1 (centres undefined)

- EC50 (A-375 [1]): 4 µM
- IC50 (A-375 [2]): 6 µM
SMILES: O=C(Nc1ccc(-c2cscn2)cc1)[C@@H]1CCCN(Cc2ccc(F)c(F)c2)C1

- EC50 (A-375 [1]): 4 µM
- IC50 (A-375 [2]): 3.01 µM
SMILES: O=C(Nc1ccc(-c2ccc[nH]2)nc1)[C@H]1CCCN(Cc2ccc(F)c(F)c2)C1

- EC50 (A-375 [1]): 5 µM
- IC50 (A-375 [2]): 2.58 µM
SMILES: O=C(Nc1ccc(-c2ccccc2)cc1)C1CCCN(Cc2ccc(F)c(F)c2)C1 (centres undefined)

- Stabilty [3]: Stable
- Stabilty [4]: Stable
- EC50 (A-375 [1]): 1.24 µM
- IC50 (A-375 [2]): 0.88 µM
SMILES: O=C(Nc1ccc(-c2cscn2)cc1)C1CCCN(Cc2ccc(F)c(F)c2)C1 (centres undefined)
- Activity (A-375 [5]): Active
- Activity (A-375 [6]): Active

- EC50 (A-375 [1]): 0.1 µM
- IC50 (A-375 [2]): 0.13 µM
SMILES: O=C(Nc1ccc(-c2ccc[nH]2)cc1F)[C@H]1CCCN(Cc2ccc(F)c(F)c2)C1

- EC50 (A-375 [1]): > 20 µM
- IC50 (A-375 [2]): > 20 µM
SMILES: O=C(Nc1ccc(-c2cscn2)cc1)C1CCCN(Cc2ccccc2)C1 (centres undefined)

- EC50 (A-375 [1]): 0.16 µM
- IC50 (A-375 [2]): 0.22 µM
SMILES: O=C(Nc1ccc(-c2ccc[nH]2)cc1)[C@H]1CCCN(Cc2ccc3c(c2)OCO3)C1

- EC50 (A-375 [1]): 3 µM
- IC50 (A-375 [2]): 0.73 µM
SMILES: Cc1cc(NC(=O)[C@H]2CCCN(Cc3ccc(F)c(F)c3)C2)ccc1-c1ccc[nH]1

- EC50 (A-375 [1]): 1.18 µM
- IC50 (A-375 [2]): 0.6 µM
SMILES: O=C(Nc1ccc(-c2ccncc2)cc1)C1CCCN(Cc2ccc(F)c(F)c2)C1 (centres undefined)

- EC50 (A-375 [1]): > 20 µM
- IC50 (A-375 [2]): > 20 µM
SMILES: O=C(Nc1ccc(-c2cscn2)cc1)C1CN(Cc2ccc(F)c(F)c2)C1

- EC50 (A-375 [1]): 7 µM
- IC50 (A-375 [2]): 4 µM
SMILES: O=C(Nc1ccc(-c2cscn2)cc1)C1CCCN(Cc2ccccc2F)C1 (centres undefined)

- EC50 (A-375 [1]): 5 µM
- IC50 (A-375 [2]): 2.25 µM
SMILES: O=C(Nc1ccc(-c2cscn2)cc1)C1CCCN(Cc2ccc(F)cc2)C1 (centres undefined)

- EC50 (A-375 [1]): 3 µM
- IC50 (A-375 [2]): 1.73 µM
SMILES: O=C(Nc1ccc(-c2cscn2)cc1)C1CCCN(Cc2ccc(Cl)c(Cl)c2)C1 (centres undefined)

- EC50 (A-375 [1]): 0.14 µM
- IC50 (A-375 [2]): 0.19 µM
SMILES: O=C(Nc1ccc(-c2ccc[nH]2)cc1)[C@H]1CCCN(Cc2ccc(F)c(F)c2)C1

Further lines, the compound ahead of its results:

SMILES: COc1cccc(CN2CCCC(C(=O)Nc3ccc(-c4cscn4)cc3)C2)c1 (centres undefined)
- EC50 (A-375 [1]): > 20 µM
- IC50 (A-375 [2]): > 20 µM

SMILES: O=C(Nc1ccc(-c2cscn2)cc1)C1CCCN(Cc2cccc(OC(F)(F)F)c2)C1 (centres undefined)
- EC50 (A-375 [1]): > 20 µM
- IC50 (A-375 [2]): > 20 µM

SMILES: O=C(Nc1ccc(-c2nccs2)cc1)C1CCCN(Cc2ccc(F)c(F)c2)C1 (centres undefined)
- EC50 (A-375 [1]): 0.8 µM
- IC50 (A-375 [2]): 0.24 µM

SMILES: O=C(Nc1ccc(-c2cscn2)cc1)C1CCCN(Cc2cc(F)cc(F)c2)C1 (centres undefined)
- EC50 (A-375 [1]): 1.5 µM
- IC50 (A-375 [2]): 1.36 µM

SMILES: O=C(Nc1ccc(-c2ncc[nH]2)cc1)C1CCCN(Cc2ccc(F)c(F)c2)C1 (centres undefined)
- EC50 (A-375 [1]): 8 µM
- IC50 (A-375 [2]): 19 µM

SMILES: O=C(Nc1ccc(-c2cscn2)cc1)C1CCCN(Cc2ccc3cn[nH]c3c2)C1 (centres undefined)
- EC50 (A-375 [1]): > 20 µM
- IC50 (A-375 [2]): > 20 µM

SMILES: O=C(Nc1ccc(-c2cscn2)cc1)C1CCN(Cc2ccc(F)c(F)c2)CC1
- EC50 (A-375 [1]): 19 µM
- IC50 (A-375 [2]): > 20 µM

SMILES: O=C(Nc1ccc(-c2cscn2)cc1)C1CCN(Cc2ccc(F)c(F)c2)C1 (centres undefined)
- EC50 (A-375 [1]): 8 µM
- IC50 (A-375 [2]): 10 µM

SMILES: O=C(Nc1ccc(-c2ccc[nH]2)cc1)[C@@H]1CCCN(Cc2ccc(F)c(F)c2)C1
- EC50 (A-375 [1]): 19.9 µM
- IC50 (A-375 [2]): 18 µM

SMILES: O=C(Nc1ccc(-c2cscn2)cc1)C1CCCN(Cc2cccnc2)C1 (centres undefined)
- EC50 (A-375 [1]): > 20 µM
- IC50 (A-375 [2]): > 20 µM

SMILES: O=C(Nc1ccc(-c2ccc[nH]2)cc1)C1CCCN(Cc2ccc(F)c(F)c2)C1 (centres undefined)
- EC50 (A-375 [1]): 0.72 µM
- IC50 (A-375 [2]): 0.36 µM

SMILES: O=C(Nc1ccc(-c2cscn2)cc1)[C@H]1CCCN(Cc2ccc(F)c(F)c2)C1
- EC50 (A-375 [1]): 0.27 µM
- IC50 (A-375 [2]): 0.19 µM

SMILES: O=C(Nc1ccc2scnc2c1)C1CCCN(Cc2ccc(F)c(F)c2)C1 (centres undefined)
- EC50 (A-375 [1]): > 20 µM
- IC50 (A-375 [2]): > 20 µM

SMILES: O=C(Nc1ccc(-c2cccs2)cc1)C1CCCN(Cc2ccc(F)c(F)c2)C1 (centres undefined)
- EC50 (A-375 [1]): 0.53 µM
- IC50 (A-375 [2]): 0.39 µM

SMILES: O=C(Nc1ccc(-c2cscn2)cc1)C1CCCN(Cc2cccc(C(F)(F)F)c2)C1 (centres undefined)
- EC50 (A-375 [1]): > 20 µM
- IC50 (A-375 [2]): > 20 µM

SMILES: O=C(Nc1ccc(-c2c[nH]cn2)cc1)C1CCCN(Cc2ccc(F)c(F)c2)C1 (centres undefined)
- EC50 (A-375 [1]): 16 µM
- IC50 (A-375 [2]): > 20 µM

SMILES: COc1cccc2c1C(=O)c1c(O)c3c(c(O)c1C2=O)C[C@@](O)(C(=O)CO)C[C@@H]3O[C@H]1C[C@H](N)[C@H](O)[C@H](C)O1 [DOXORUBICIN]
- IC50 (A-375 [2]): 0.008 µM
- Activity (A-375 [7]): Active

SMILES: O=C(Nc1ccc(-c2ccc[nH]2)cn1)[C@H]1CCCN(Cc2ccc(F)c(F)c2)C1
- Stabilty [3]: Stable
- Stabilty [4]: Stable
- EC50 (A-375 [1]): 0.04 µM
- Activity (A-375 [8]): Active
- Activity (A-375 [9]): Active
- Activity (A-375 [5]): Active
- IC50 (A-375 [2]): 0.03 µM
- Activity (A-375 [10]): Active

SMILES: O=C(Nc1ccc(-c2cccnc2)cc1)C1CCCN(Cc2ccc(F)c(F)c2)C1 (centres undefined)
- EC50 (A-375 [1]): 1.06 µM
- IC50 (A-375 [2]): 0.61 µM

SMILES: O=C(Nc1ccc(-c2cscn2)cc1)C1CCCN(S(=O)(=O)c2ccc(F)c(F)c2)C1 (centres undefined)
- EC50 (A-375 [1]): > 20 µM
- IC50 (A-375 [2]): > 20 µM

SMILES: O=C(Nc1ccc(-c2ccccn2)cc1)C1CCCN(Cc2ccc(F)c(F)c2)C1 (centres undefined)
- EC50 (A-375 [1]): 11 µM
- IC50 (A-375 [2]): 9 µM

SMILES: O=C(Nc1ccc(-c2ccoc2)cc1)C1CCCN(Cc2ccc(F)c(F)c2)C1 (centres undefined)
- EC50 (A-375 [1]): 3 µM
- IC50 (A-375 [2]): 1.29 µM

SMILES: O=C(Nc1ccc(-c2ccsc2)cc1)C1CCCN(Cc2ccc(F)c(F)c2)C1 (centres undefined)
- EC50 (A-375 [1]): 1.93 µM
- IC50 (A-375 [2]): 0.95 µM

SMILES: O=C(Nc1ccc(-c2ccn[nH]2)cc1)C1CCCN(Cc2ccc(F)c(F)c2)C1 (centres undefined)
- EC50 (A-375 [1]): 0.58 µM
- IC50 (A-375 [2]): 0.52 µM
